T cruzi growth – T. cruzi proliferation inhibition. T. cruzi beta-gal in NIH3T3, GalScreen luminescence, 90 h. inhibition, % at 8.34 µM. 77,000 tested, 5.9% active. AID 624255;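 active = mean inhibition above about 93%, with at least 55% of replicates each passing it, limit read from the data, passing the limit was not always enough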
KDM4C inh – inhibitors of human demethylase GASC-1 KDM4C | inhibition, % at 12.5 µM | 96,000 tested, 0.15% active | Q9H3R0 | GST-KDM4C 2-372, H3K9me3 peptide, LANCE TR-FRET;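 active = mean replicate inhibition above about 25%, with at least 55% of replicates also reaching it, limit read from the data, passing the limit was not always enough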
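Test system – GST-tagged GASC-1 (JMJD2C) catalytic fragment, aa 2-372 · Medium – HEPES buffer, pH 7.5, plus ascorbate · Reagent – H3K9me3 peptide with Fe(II)/2OG · Compound – one test concentration per compound · Timing – 30 min reaction, 60 min detection, RT · Technique – TR-FRET with Eu antibody and ULight streptavidin, EDTA stop · Read-out basis – inhibition from TR-FRET ratio decrease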
Pf Dd2 inh – P. falciparum Dd2 growth inhibition. AID 1159554. SYBR Green, 72 h; stronger effect = lower value. 94,000 tested, 2.3% active. activity change, % at 10 µM; in the data active = activity change below about -80%
IDH1 R132H inh – blocks human IDH1 R132H reductase activity; diaphorase/resazurin fluorescence, 60 min; O75874; inhibition, % at 10 µM; 70,000 tested, 0.18% active; in the data active = inhibition above about 34%;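 note: 0% = DMSO and 100% = no enzyme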
Target sequence (O75874 whole entry R132H): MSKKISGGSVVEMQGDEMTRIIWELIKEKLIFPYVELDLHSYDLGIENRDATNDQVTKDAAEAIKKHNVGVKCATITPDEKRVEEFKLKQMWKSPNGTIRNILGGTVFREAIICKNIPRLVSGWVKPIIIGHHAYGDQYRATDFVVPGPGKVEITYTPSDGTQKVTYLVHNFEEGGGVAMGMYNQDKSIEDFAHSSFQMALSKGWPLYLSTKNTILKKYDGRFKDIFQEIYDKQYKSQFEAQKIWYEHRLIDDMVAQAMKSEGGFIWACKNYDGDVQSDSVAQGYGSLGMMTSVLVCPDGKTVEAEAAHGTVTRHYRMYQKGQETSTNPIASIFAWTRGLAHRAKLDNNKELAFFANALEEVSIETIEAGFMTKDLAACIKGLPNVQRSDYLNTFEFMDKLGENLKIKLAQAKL
Starred values were filed as active, the others as inactive; x = not tested or not shown. Compounds with a hit are over-represented: about 5.8% of the library has one in this group of screens.

SMILES	T cruzi growth	KDM4C inh	Pf Dd2 inh	IDH1 R132H inh
OC[C@@H]1[C@@H](c2ccccc2)C2(CN(CCC(F)(F)F)C2)N1Cc1ccccc1	x	0	-79	x
COc1cc([N+](=O)[O-])ccc1NC(=O)CN(C)S(=O)(=O)c1ccc(C)cc1	x	x	x	0
COc1cc(NC(=O)COc2ccc([N+](=O)[O-])cc2)cc(OC)c1	x	x	x	0
C[C@@H]1CN([C@@H](C)CO)C(=O)Cc2cc(NC(=O)C3CCCCC3)ccc2O[C@H]1CN(C)Cc1ccncc1	62	1	-24	46*
CC(C)CC#Cc1ccc2c(c1)O[C@@H](CN(C)C(=O)NC(C)C)[C@H](C)CN([C@@H](C)CO)S2(=O)=O	58	0	-33	36*
O=C(C1CCCCC1)N1CC(=O)N2[C@H](CO)[C@@H](c3ccc(C#CCc4ccccc4)cc3)[C@@H]2C1	x	-1	-83*	x
CCCN(C)C[C@H]1Oc2ncc(C#Cc3ccc(OC)cc3)cc2C(=O)N([C@@H](C)CO)C[C@H]1C	x	-3	-87*	0
CC(C)c1ccc(NC(=O)CN(C)S(=O)(=O)c2ccc(F)cc2)cc1	x	x	x	0
C[C@@H]1CN([C@@H](C)CO)S(=O)(=O)c2ccc(-c3cccc(C#N)c3)cc2O[C@H]1CN(C)Cc1cccc(F)c1	94	x	-84*	3
O=C(Cc1ccccc1)N1CC(=O)N2[C@H](CO)[C@H](c3ccc(C#Cc4ccccc4)cc3)[C@H]2C1	x	0	-84*	x
C[C@@H]1CN([C@@H](C)CO)C(=O)c2cc(NC(=O)c3ccccc3)ccc2O[C@@H](C)CCCCO[C@@H]1CN(C)C(=O)Nc1cccc2ccccc12	63	-2	-87*	1
COc1ccccc1CNC(=O)C[C@H]1C[C@H]2c3cc(NC(=O)Cc4ccncc4)ccc3O[C@H]2[C@@H](CO)O1	-27	-1	-82*	0
C[C@H](CO)N1C[C@H](C)[C@@H](CN(C)Cc2ccc(Oc3ccccc3)cc2)Oc2ccc(NC(=O)Nc3ccc(C(F)(F)F)cc3)cc2C1=O	68	1	-65	1
C[C@@H]1CN([C@H](C)CO)C(=O)c2c(c3ccccc3n2C)-c2ccccc2CO[C@H]1CN(C)S(=O)(=O)c1ccc(C(F)(F)F)cc1	x	-2	-89*	x
CCCC#Cc1ccc([C@H]2[C@@H](CO)N(C(=O)C3CCC3)[C@H]2C#N)cc1	x	-2	-15	x
N#C[C@@H]1[C@H](c2ccc(C#Cc3ccccc3F)cc2)[C@H](CO)N1C(=O)C1CCCC1	x	5	-88*	x
O=C(N/N=C/c1c(O)cc(O)cc1O)c1ccccn1	x	x	x	-1
C[C@H](CO)N1C[C@H](C)[C@H](CN(C)Cc2ccc(Oc3ccccc3)cc2)Oc2ccc(NC(=O)Nc3ccc(C(F)(F)F)cc3)cc2C1=O	69	-1	-88*	x
COc1ccccc1-c1ccc2c(c1)O[C@H](CN(C)C(=O)c1ccncc1)[C@@H](C)CN([C@H](C)CO)S2(=O)=O	67	1	6	2
CC(C)C#Cc1ccc([C@@H]2[C@H](CO)N3CCCCN(C(=O)c4ccc5c(c4)OCO5)C[C@@H]23)cc1	35	0	-83*	x
CC(=O)Nc1cccc(OCC(=O)N(C)c2ccccc2)c1	x	x	x	0
C[C@H]1CCCCO[C@@H](CN(C)S(=O)(=O)c2ccc(Cl)cc2)[C@@H](C)CN([C@@H](C)CO)C(=O)c2cc(NS(=O)(=O)c3ccccc3)ccc2O1	x	x	-83*	x
COc1ccc(S(=O)(=O)Nc2ccc3c(c2)C(=O)N([C@H](C)CO)C[C@@H](C)[C@@H](CN(C)S(=O)(=O)c2ccc(C)cc2)OCCCC[C@H](C)O3)cc1	x	1	-81*	x
CCCc1cn(CC[C@@H]2CC[C@@H](NS(=O)(=O)c3ccc(-c4ccccc4)cc3)[C@H](CO)O2)nn1	59	-2	-93*	0
C[C@@H]1CN([C@@H](C)CO)C(=O)c2c(c3ccccc3n2C)-c2ccccc2CO[C@H]1CN(C)S(=O)(=O)c1ccccc1	78	-2	-72	x
SMILES	T cruzi growth	KDM4C inh	Pf Dd2 inh	IDH1 R132H inh
Cc1ccc(OCC(=O)Nc2ccccc2-c2nc3ccccc3s2)cc1C	x	x	x	0
C=C(C(=O)O)C1C(OC(=O)/C(=C/CO)CO)CC(C)(O)C2CC(OC(C)=O)C(C)=CC12 (centres undefined)	x	x	x	0
COc1ccc(CN2C[C@@H](C)[C@@H](OC)CN(C)C(=O)c3cc(NC(=O)c4nc5ccccc5s4)ccc3OC[C@@H]2C)cc1	x	2	-61	0
C[C@H]1CN([C@@H](C)CO)C(=O)c2cc(/C=C/c3ccccc3)cnc2O[C@H]1CN(C)Cc1ccc2c(c1)OCO2	72	-1	-33	0
COc1ccc(NC(=O)c2ccco2)cc1NC(=S)NC(=O)c1cc2ccccc2o1	x	x	x	1
C[C@@H]1CN([C@H](C)CO)S(=O)(=O)c2ccc(C#Cc3cccnc3)cc2O[C@H]1CN(C)C	16	-1	-25	0
C[C@@H]1CN([C@H](C)CO)C(=O)c2cc(NC(=O)Cc3cn(C)c4ccccc34)ccc2O[C@@H]1CN(C)Cc1ccccc1	20	-2	-13	0
C[C@@H]1CCCCO[C@@H](CN(C)C(=O)Nc2ccc(F)cc2)[C@@H](C)CN([C@@H](C)CO)C(=O)c2cc(NC(=O)Nc3cccc4ccccc34)ccc2O1	89	0	-77	x
CC(=O)O[C@@H]1[C@@H](O)C[C@@]2(C)C(CC[C@@H](C)C23Cc2c(O)cc4c(c2O3)CN([C@@H](CCC(=O)O)C(=O)O)C4=O)C1(C)C (some centres undefined)	x	x	x	1
O=C(CSc1n[nH]c(-c2ccncc2)n1)Nc1sc2c(c1C(=O)Nc1ccccc1)CCCC2	x	x	x	0
C/C=C/c1ccc([C@H]2[C@@H](CO)N(C(=O)CC)[C@@H]2CNCC2CCCCC2)cc1	x	2	-85*	x
C[C@H]1CN([C@@H](C)CO)C(=O)c2cc(NC(=O)CCC(F)(F)F)ccc2O[C@@H]1CN(C)Cc1ccc(C(=O)Nc2ccccc2N)cc1	x	0	-86*	0
C[C@@H]1CCCCO[C@@H](CN(C)C(=O)Nc2cccc3ccccc23)[C@H](C)CN([C@H](C)CO)C(=O)c2cc(NC(=O)Nc3ccc(C(F)(F)F)cc3)ccc2O1	109*	0	-47	x
COCC(=O)N1CC2(C1)CN(Cc1cc(F)ccc1F)[C@@H](CO)c1[nH]c3cc(OC)ccc3c12	x	0	-71	x
COc1ccc(NC(=O)NCc2ccc(C(=O)O)cc2)c(OC)c1	x	x	x	0
C[C@@H]1CCCCO[C@@H](CN(C)Cc2ccc(C(F)(F)F)cc2)[C@@H](C)CN([C@@H](C)CO)C(=O)c2cc(NC(=O)c3ccncc3)ccc2O1	36	-2	-6	1
COc1ccc(S(=O)(=O)N(C)C[C@H]2OCCCC[C@@H](C)Oc3ccc(NC(=O)C4CCCCC4)cc3C(=O)N([C@@H](C)CO)C[C@H]2C)cc1	57	1	-59	-3
